Laboratory results: ChEMBL document CHEMBL3352165 (Eur J Med Chem, 2014)

Assays:
[1] = target: Receptor tyrosine-protein kinase erbB-2 (Homo sapiens, UniProt P04626); assay: Inhibition of HER2 (unknown origin) assessed as reduction in autophosphorylation by ELISA method
Outline: (§1)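 Phosphotyrosine ELISA with purified kinase (20 ng) and 5 µM ATP in buffer (50 mM HEPES pH 7.4, 20 mM MgCl2, 0.1 mM MnCl2, 0.2 mM Na3VO4, 1 mM DTT), 1 h at 37 °C, DMSO ≤1%. Detection by PY99 antibody, then HRP anti-mouse IgG with o-phenylenediamine, A490. IC50 by Logit from at least three independent tests.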

[2] = target: Epidermal growth factor receptor (Homo sapiens, UniProt P00533); assay: Inhibition of HER1 (unknown origin) assessed as reduction in autophosphorylation by ELISA method
[3] = target: Platelet-derived growth factor receptor beta (Homo sapiens, UniProt P09619); assay: Inhibition of PDGFRbeta (unknown origin) by ELISA method; outline: as §1
[4] = target: Vascular endothelial growth factor receptor 2 (Homo sapiens, UniProt P35968); assay: Inhibition of KDR (unknown origin) by ELISA method; outline: as §1
[5] = target: Mast/stem cell growth factor receptor Kit (Homo sapiens, UniProt P10721); assay: Inhibition of c-KIT (unknown origin) by ELISA method; outline: as §1
[6] = Cytotoxicity against human SKBR3 cells assessed as inhibition of cell growth after 72 hrs by sulforhodamine B assay; type: functional, cell-based; details: SK-BR-3, 72 h
Outline: (§2)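 Cells grown in RPMI-1640 with 5% FBS and plated at 5.0×10^4/ml. Next day exposed to 0.5–5000 ng/ml for 3 days. Survival read by sulforhodamine B staining. IC50 taken from growth curves; mean of at least three determinations.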

BT-474 = assay: Cytotoxicity against human BT474 cells assessed as inhibition of cell growth after 72 hrs by sulforhodamine B assay; type: functional, cell-based; details: BT-474, 72 h; outline: as §2
A-431 = assay: Cytotoxicity against human A431 cells assessed as inhibition of cell growth after 72 hrs by sulforhodamine B assay; type: functional, cell-based; details: A-431, 72 h; outline: as §2
MCF7 = assay: Cytotoxicity against human MCF7 cells assessed as inhibition of cell growth after 72 hrs by sulforhodamine B assay; type: functional, cell-based; details: MCF7, 72 h; outline: as §2
[7] = Antitumor activity against human Calu3 cells xenografted in BALB/cA mouse assessed as tumor growth inhibition at 200 mg/kg, po; type: functional; details: Calu-3, read-out: TGI
Outline: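 Female BALB/cA nude mice, 6–7 weeks old, implanted s.c. on midright side with 2×10^6 Calu-3 cells in 0.2 ml PBS. Grouped at 60–150 mm³ tumour volume (6 per treated group, 12 vehicle). Oral dosing in 0.5% CMC with 0.1% Tween-80. Caliper volume = L×W²×0.5; inhibition = (1 − T/C)×100% on relative tumour volume; weight tracked for 21 d.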

Mus musculus = assay: Toxicity in human Calu3 cells xenografted BALB/cA mouse assessed as body weight loss at 200 mg/kg, po measured every other day for 21 days; type: organism-based, Calu-3; parameters: dose 200 mg/kg, route oral; details: in vivo, 504 h
Outline: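 Female BALB/cA nude mice, 6–7 weeks old, implanted s.c. on the mid-right flank with 2×10^6 Calu-3 cells in 0.2 ml PBS. At 60–150 mm³ tumour volume, mice randomised into six per treatment group (twelve vehicle controls). Oral dosing in 0.5% CMC aqueous solution with 0.1% Tween-80. Body weight recorded every other day for 21 d.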

[8] = Cmax in Beagle dog at 240 mg/kg, po administered as single dose measured after 0.25 to 24 hrs post dose by LC/MS/MS method; type: ADME, organism-based, Canis lupus familiaris; parameters: dose 240 mg/kg, route oral; details: in vivo
Outline: (§3)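 Single oral gavage of 240 mg/kg to beagle dogs (n = 6). Blood sampled at 0.25–24 h, kept on ice, centrifuged within 1 h (1000 × g, 4 °C, 15 min), plasma stored at −20 °C. Drug quantified by validated LC/MS/MS. AUC0–24 from non-compartmental analysis; Cmax and MRT taken directly from concentration–time data.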

[9] = Tmax in Beagle dog at 240 mg/kg, po administered as single dose measured after 0.25 to 24 hrs post dose by LC/MS/MS method; type: ADME, organism-based, Canis lupus familiaris; parameters: dose 240 mg/kg, route oral; details: in vivo
Outline: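 Beagle dogs (n = 6), single oral gavage dose of 240 mg/kg. Plasma levels measured by validated LC/MS/MS. Tmax read directly from the concentration-time data.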

[10] = AUC (0 to 24 hrs) in Beagle dog at 240 mg/kg, po administered as single dose measured after 0.25 to 24 hrs post dose by LC/MS/MS method; type: ADME, organism-based, Canis lupus familiaris; parameters: time < 24 hr, dose 240 mg/kg, route oral; details: plasma; outline: as §3
[11] = Mean residence time in Beagle dog at 240 mg/kg, po administered as single dose measured after 0.25 to 24 hrs post dose by LC/MS/MS method; type: ADME, organism-based, Canis lupus familiaris; parameters: dose 240 mg/kg, route oral; details: in vivo; outline: as §3
cells [12] = details: Homo sapiens, Calu-3, 72 h
MDA-MB-453 = assay: cells; details: Homo sapiens, MDA-MB-453, 72 h
cells [13] = details: Homo sapiens, SK-OV-3, 72 h
MDA-MB-231 = assay: cells; details: Homo sapiens, MDA-MB-231, 72 h
NCI-H460 = assay: cells; details: Homo sapiens, NCI-H460, 72 h
MRC5 = assay: cells; details: Homo sapiens, MRC5, 72 h

Chain of Epidermal growth factor receptor (P00533 whole entry): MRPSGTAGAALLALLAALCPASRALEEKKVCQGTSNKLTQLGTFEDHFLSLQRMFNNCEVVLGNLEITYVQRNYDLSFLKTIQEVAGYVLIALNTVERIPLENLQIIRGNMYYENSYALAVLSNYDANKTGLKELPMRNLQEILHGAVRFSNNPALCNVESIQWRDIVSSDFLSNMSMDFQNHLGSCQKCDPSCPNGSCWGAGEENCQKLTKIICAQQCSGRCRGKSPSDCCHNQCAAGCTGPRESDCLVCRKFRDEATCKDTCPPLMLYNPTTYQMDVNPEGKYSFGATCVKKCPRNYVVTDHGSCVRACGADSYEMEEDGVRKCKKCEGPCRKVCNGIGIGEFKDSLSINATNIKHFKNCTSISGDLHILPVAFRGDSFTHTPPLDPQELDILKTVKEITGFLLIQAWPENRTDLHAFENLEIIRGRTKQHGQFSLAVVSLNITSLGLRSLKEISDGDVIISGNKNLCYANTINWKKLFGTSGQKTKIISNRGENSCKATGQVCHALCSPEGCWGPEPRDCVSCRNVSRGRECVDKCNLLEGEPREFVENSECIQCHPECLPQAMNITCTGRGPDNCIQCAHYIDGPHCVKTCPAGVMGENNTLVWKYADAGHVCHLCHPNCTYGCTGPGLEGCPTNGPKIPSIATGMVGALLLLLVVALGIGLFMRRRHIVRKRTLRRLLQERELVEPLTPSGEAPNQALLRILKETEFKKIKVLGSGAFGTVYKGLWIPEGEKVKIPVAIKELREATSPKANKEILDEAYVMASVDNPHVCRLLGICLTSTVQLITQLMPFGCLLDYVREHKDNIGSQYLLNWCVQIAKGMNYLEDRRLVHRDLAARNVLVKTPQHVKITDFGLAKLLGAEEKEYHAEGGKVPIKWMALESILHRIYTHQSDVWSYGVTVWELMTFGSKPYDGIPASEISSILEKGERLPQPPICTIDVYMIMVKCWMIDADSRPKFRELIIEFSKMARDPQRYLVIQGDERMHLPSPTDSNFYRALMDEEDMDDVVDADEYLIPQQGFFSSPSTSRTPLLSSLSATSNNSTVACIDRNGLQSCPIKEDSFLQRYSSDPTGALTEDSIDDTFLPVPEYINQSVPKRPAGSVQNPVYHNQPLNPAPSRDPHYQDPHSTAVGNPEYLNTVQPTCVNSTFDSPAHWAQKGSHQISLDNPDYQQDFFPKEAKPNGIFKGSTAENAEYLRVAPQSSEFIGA
Chain of Receptor tyrosine-protein kinase erbB-2 (P04626 whole entry): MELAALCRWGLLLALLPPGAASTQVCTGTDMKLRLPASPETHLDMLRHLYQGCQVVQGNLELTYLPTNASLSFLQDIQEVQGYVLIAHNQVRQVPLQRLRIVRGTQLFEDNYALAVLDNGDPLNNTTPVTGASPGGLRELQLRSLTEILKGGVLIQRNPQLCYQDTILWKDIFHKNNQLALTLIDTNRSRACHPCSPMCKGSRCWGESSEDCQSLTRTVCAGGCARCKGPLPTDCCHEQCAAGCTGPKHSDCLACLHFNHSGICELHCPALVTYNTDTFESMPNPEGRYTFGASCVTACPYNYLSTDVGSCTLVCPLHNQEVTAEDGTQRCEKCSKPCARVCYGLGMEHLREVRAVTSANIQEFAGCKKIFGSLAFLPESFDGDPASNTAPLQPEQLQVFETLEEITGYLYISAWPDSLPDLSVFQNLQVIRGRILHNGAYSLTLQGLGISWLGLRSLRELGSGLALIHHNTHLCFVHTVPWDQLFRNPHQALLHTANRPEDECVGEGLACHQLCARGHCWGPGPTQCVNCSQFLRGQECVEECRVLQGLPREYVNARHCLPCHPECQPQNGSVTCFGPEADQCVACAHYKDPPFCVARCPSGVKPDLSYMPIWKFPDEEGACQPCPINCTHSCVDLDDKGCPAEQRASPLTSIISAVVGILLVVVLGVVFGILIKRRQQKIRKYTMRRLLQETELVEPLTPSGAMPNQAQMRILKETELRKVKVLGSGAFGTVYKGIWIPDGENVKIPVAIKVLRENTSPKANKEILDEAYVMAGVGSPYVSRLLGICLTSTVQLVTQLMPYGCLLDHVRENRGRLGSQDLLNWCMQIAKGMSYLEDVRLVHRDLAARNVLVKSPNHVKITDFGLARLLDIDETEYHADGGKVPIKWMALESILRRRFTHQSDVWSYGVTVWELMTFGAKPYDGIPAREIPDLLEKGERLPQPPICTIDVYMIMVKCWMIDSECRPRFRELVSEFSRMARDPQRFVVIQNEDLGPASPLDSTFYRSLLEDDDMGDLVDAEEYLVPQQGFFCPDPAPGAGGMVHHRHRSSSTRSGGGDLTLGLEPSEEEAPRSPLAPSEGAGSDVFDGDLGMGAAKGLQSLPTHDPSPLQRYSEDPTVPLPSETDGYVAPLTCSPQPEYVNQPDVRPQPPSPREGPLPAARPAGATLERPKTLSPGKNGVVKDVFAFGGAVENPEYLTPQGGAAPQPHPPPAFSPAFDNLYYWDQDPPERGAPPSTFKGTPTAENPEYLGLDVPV
Chain of Platelet-derived growth factor receptor beta (P09619 whole entry): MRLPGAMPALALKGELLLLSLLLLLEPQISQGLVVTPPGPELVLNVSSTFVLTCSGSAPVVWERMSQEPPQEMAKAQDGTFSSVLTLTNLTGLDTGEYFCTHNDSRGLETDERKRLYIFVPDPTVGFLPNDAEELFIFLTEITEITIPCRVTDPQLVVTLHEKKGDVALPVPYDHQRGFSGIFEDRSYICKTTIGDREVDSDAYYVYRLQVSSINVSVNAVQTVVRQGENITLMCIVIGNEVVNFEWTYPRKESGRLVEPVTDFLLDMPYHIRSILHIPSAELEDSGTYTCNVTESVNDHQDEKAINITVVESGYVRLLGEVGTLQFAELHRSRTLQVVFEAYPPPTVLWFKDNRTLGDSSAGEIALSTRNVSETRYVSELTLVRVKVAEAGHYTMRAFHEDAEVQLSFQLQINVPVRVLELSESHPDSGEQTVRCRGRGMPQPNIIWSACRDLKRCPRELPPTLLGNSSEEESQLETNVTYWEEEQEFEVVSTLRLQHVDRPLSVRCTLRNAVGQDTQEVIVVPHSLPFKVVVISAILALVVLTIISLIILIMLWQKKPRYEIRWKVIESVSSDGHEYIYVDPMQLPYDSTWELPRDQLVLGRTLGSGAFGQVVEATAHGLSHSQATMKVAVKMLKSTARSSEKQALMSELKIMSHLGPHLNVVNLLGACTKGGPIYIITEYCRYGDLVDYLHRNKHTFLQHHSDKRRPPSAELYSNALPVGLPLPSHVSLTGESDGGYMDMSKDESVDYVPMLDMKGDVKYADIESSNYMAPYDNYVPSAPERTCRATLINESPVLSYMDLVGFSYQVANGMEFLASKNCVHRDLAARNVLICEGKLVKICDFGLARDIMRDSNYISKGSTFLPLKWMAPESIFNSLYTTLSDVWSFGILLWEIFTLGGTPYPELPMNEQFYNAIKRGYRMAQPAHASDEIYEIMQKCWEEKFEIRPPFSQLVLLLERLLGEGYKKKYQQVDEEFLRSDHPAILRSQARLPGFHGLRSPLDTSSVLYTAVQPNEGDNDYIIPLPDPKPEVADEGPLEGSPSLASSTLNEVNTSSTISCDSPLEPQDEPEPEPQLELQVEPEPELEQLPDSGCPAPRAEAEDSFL
Chain of Mast/stem cell growth factor receptor Kit (P10721 whole entry): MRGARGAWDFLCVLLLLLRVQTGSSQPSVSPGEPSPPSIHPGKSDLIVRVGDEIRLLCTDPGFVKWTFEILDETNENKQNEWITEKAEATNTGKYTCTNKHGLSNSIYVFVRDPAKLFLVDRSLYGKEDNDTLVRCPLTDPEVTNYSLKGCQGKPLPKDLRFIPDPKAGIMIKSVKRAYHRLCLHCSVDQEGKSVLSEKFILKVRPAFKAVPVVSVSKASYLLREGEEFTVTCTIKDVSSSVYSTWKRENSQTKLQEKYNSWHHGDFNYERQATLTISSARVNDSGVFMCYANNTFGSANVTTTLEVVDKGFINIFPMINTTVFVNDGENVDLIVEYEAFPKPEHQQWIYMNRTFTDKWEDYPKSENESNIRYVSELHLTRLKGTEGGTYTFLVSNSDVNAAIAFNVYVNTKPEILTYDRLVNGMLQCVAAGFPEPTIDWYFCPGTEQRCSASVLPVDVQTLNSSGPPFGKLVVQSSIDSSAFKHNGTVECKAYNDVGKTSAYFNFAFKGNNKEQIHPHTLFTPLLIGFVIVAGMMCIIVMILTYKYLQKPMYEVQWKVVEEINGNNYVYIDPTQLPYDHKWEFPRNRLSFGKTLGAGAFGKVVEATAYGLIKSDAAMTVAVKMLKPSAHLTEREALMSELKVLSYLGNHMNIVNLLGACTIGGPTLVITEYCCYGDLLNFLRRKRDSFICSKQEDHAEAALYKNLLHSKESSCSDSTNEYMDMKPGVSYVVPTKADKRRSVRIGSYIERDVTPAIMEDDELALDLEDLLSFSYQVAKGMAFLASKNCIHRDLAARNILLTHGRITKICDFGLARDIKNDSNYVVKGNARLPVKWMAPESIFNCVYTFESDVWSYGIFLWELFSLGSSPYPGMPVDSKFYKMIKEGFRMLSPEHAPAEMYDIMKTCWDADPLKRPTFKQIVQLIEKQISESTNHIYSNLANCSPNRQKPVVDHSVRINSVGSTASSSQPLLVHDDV

In the case of `CNC(CS(C)(=O)=O)c1ccc(-c2ccc3ncnc(Nc4ccc(OCc5cccc(F)c5)c(Cl)c4)c3c2)o1` (racemic), the IC50 [1] is reported as 1 nM, the IC50 [2] is reported as 34.8 nM and the IC50 [3] is reported as over 200 µM. For the same compound, the IC50 [4] was over 200 µM, the IC50 [5] was over 200 µM and the IC50 [6] was 30.1 nM. It also gave an IC50 (BT-474) of 76.8 nM, an IC50 (A-431) of 648 nM and an IC50 (MCF7) of 6.52 µM.

`CN(C)C(CS(C)(=O)=O)c1ccc(-c2ccc3ncnc(Nc4ccc(OCc5cccc(F)c5)c(Cl)c4)c3c2)o1` (racemic) showed an IC50 [1] of 3.6 nM, an IC50 [2] of 6.8 nM and an IC50 [3] of over 200 µM. The IC50 [4] was over 200 µM, the IC50 [5] was over 200 µM and the IC50 [6] was 36.2 nM. It also gave an IC50 (BT-474) of 48.6 nM, an IC50 (A-431) of 604 nM and an IC50 (MCF7) of 6.12 µM. The inhibition in vivo at 200 mg/kg [7] was 58% and the Activity (Mus musculus) was “Non-toxic”.

Compound `CS(=O)(=O)C[C@H](N)c1ccc(-c2ccc3ncnc(Nc4ccc(OCc5cccc(F)c5)c(Cl)c4)c3c2)o1` has an IC50 [1] of 10.6 nM, an IC50 [2] of 13.5 nM and an IC50 [3] of over 200 µM. It also gave an IC50 [4] of over 200 µM, an IC50 [5] of over 200 µM and an IC50 [6] of 84.1 nM. For the same compound, the IC50 (BT-474) was 116 nM, the IC50 (A-431) was 632 nM and the IC50 (MCF7) was 9.34 µM.

With `CS(=O)(=O)CC(N)c1ccc(-c2ccc3ncnc(Nc4ccc(OCc5cccc(F)c5)c(Cl)c4)c3c2)o1` (racemic) the IC50 [1] was 3.4 nM, the IC50 [2] was 17.6 nM and the IC50 [3] was over 200 µM. For the same compound, the IC50 [4] was over 200 µM, the IC50 [5] was over 200 µM and the IC50 [6] was 26.6 nM. It also gave an IC50 (BT-474) of 75.4 nM, an IC50 (A-431) of 683 nM and an IC50 (MCF7) of 6.62 µM.

`CS(=O)(=O)C[C@@H](N)c1ccc(-c2ccc3ncnc(Nc4ccc(OCc5cccc(F)c5)c(Cl)c4)c3c2)o1` gave an IC50 [1] of 2.9 nM, an IC50 [2] of 10.8 nM and an IC50 [3] of over 200 µM. The IC50 [4] was over 200 µM, the IC50 [5] was over 200 µM and the IC50 [6] was 21 nM. For the same compound, the IC50 (BT-474) was 69.2 nM, the IC50 (A-431) was 663 nM and the IC50 (MCF7) was 6.83 µM. The Cmax [8] was 2100 ng/mL, the Tmax [9] was 5 h and the AUC(0-t) at 24 h [10] was 20300 ng·h/mL. It also gave an MRT [11] of 6.8 h, an IC50 (cells [12]) of 220 nM and an IC50 (MDA-MB-453) of 240 nM. For the same compound, the IC50 (cells [13]) was 410 nM, the IC50 (MDA-MB-231) was over 100 µM and the IC50 (NCI-H460) was over 100 µM. It also gave an IC50 (MRC5) of over 100 µM.

For `CN(C)[C@@H](CS(C)(=O)=O)c1ccc(-c2ccc3ncnc(Nc4ccc(OCc5cccc(F)c5)c(Cl)c4)c3c2)o1`, the IC50 [1] was 26.1 nM, the IC50 [2] was 30.4 nM and the IC50 [3] was over 200 µM. For the same compound, the IC50 [4] was over 200 µM, the IC50 [5] was over 200 µM and the IC50 [6] was 27.8 nM. The IC50 (BT-474) was 83.2 nM, the IC50 (A-431) was 768 nM and the IC50 (MCF7) was 6.67 µM.

With `CC(C)NC(CS(C)(=O)=O)c1ccc(-c2ccc3ncnc(Nc4ccc(OCc5cccc(F)c5)c(Cl)c4)c3c2)o1` (racemic) the IC50 [1] was 48.3 nM, the IC50 [3] was over 200 µM and the IC50 [4] was over 200 µM. It also gave an IC50 [5] of over 200 µM, an IC50 [6] of 101 nM and an IC50 (BT-474) of 94.4 nM. For the same compound, the IC50 (A-431) was 623 nM and the IC50 (MCF7) was 6.11 µM.

`CCCCOC(=O)N[C@H](CS(C)(=O)=O)c1ccc(-c2ccc3ncnc(Nc4ccc(OCc5cccc(F)c5)c(Cl)c4)c3c2)o1` showed an IC50 [1] of 164 nM, an IC50 [2] of 92.8 nM and an IC50 [3] of over 200 µM. The IC50 [4] was over 200 µM, the IC50 [5] was over 200 µM and the IC50 [6] was 702 nM. For the same compound, the IC50 (BT-474) was 1000 nM, the IC50 (A-431) was 1090 nM and the IC50 (MCF7) was 9.21 µM.

`CS(=O)(=O)CCNC(CS(C)(=O)=O)c1ccc(-c2ccc3ncnc(Nc4ccc(OCc5cccc(F)c5)c(Cl)c4)c3c2)o1` (racemic) showed an IC50 [1] of 52.2 nM, an IC50 [2] of 28.7 nM and an IC50 [3] of over 200 µM. The IC50 [4] was over 200 µM, the IC50 [5] was over 200 µM and the IC50 [6] was 123 nM. It also gave an IC50 (BT-474) of 104 nM, an IC50 (A-431) of 684 nM and an IC50 (MCF7) of 7.01 µM.

For `CCCCCCOC(=O)N[C@H](CS(C)(=O)=O)c1ccc(-c2ccc3ncnc(Nc4ccc(OCc5cccc(F)c5)c(Cl)c4)c3c2)o1`, the IC50 [1] was 158 nM, the IC50 [2] was 110 nM and the IC50 [3] was over 200 µM. The IC50 [4] was over 200 µM, the IC50 [5] was over 200 µM and the IC50 [6] was 1050 nM. For the same compound, the IC50 (BT-474) was 1920 nM, the IC50 (A-431) was 1200 nM and the IC50 (MCF7) was over 10 µM.

`CCNC(CS(C)(=O)=O)c1ccc(-c2ccc3ncnc(Nc4ccc(OCc5cccc(F)c5)c(Cl)c4)c3c2)o1` (racemic) gave an IC50 [1] of 15.5 nM, an IC50 [2] of 14.7 nM and an IC50 [3] of over 200 µM. The IC50 [4] was over 200 µM, the IC50 [5] was over 200 µM and the IC50 [6] was 33.9 nM. It also gave an IC50 (BT-474) of 109 nM, an IC50 (A-431) of 884 nM and an IC50 (MCF7) of 8.73 µM.

For `CCOC(=O)N[C@H](CS(C)(=O)=O)c1ccc(-c2ccc3ncnc(Nc4ccc(OCc5cccc(F)c5)c(Cl)c4)c3c2)o1`, the IC50 [1] was 152 nM, the IC50 [2] was 89.6 nM and the IC50 [3] was over 200 µM. For the same compound, the IC50 [4] was over 200 µM, the IC50 [5] was over 200 µM and the IC50 [6] was 106 nM. For the same compound, the IC50 (BT-474) was 120 nM, the IC50 (A-431) was 884 nM and the IC50 (MCF7) was 8.93 µM.

With `CS(=O)(=O)CC(NC1CCCCC1)c1ccc(-c2ccc3ncnc(Nc4ccc(OCc5cccc(F)c5)c(Cl)c4)c3c2)o1` (racemic) the IC50 [1] was 58.6 nM, the IC50 [2] was 77.2 nM and the IC50 [3] was over 200 µM. It also gave an IC50 [4] of over 200 µM, an IC50 [5] of over 200 µM and an IC50 [6] of 162 nM. The IC50 (BT-474) was 174 nM, the IC50 (A-431) was 773 nM and the IC50 (MCF7) was 9.13 µM.
